≈ marks a conversion by molar mass, not a printed value. Calls of active or inactive are those of the source.
Legend:
[1] = Selectivity index, ratio of cytotoxicity against pig LLC-PK1 cells to IC50 for Cryptococcus neoformans ATCC 90113; assay type: toxicity, cell-based; conditions: read-out: Selectivity Index
[2] = Selectivity index, ratio of cytotoxicity against african green monkey Vero cells to IC50 for Cryptococcus neoformans ATCC 90113; assay type: toxicity, cell-based; conditions: read-out: Selectivity Index
[3] = Selectivity index, ratio of cytotoxicity against human SKOV3 cells to IC50 for Cryptococcus neoformans ATCC 90113; assay type: toxicity, cell-based, SK-OV-3; conditions: read-out: Selectivity Index
[4] = Selectivity index, ratio of cytotoxicity against human BT549 cells to IC50 for Cryptococcus neoformans ATCC 90113; assay type: toxicity, cell-based, BT-549; conditions: read-out: Selectivity Index
[5] = Selectivity index, ratio of cytotoxicity against human KB cells to IC50 for Cryptococcus neoformans ATCC 90113; assay type: toxicity, cell-based; conditions: read-out: Selectivity Index
[6] = Selectivity index, ratio of cytotoxicity against human SK-MEL cells to IC50 for Cryptococcus neoformans ATCC 90113; assay type: toxicity, cell-based; conditions: read-out: Selectivity Index
LLC-PK1 = assay: Cytotoxicity against pig LLC-PK1 cells assessed as cell viability after 48 hrs by neutral red uptake assay; assay type: cell-based, Sus scrofa; conditions: llc-pk1, 48 h
How it was run: (§1)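 Neutral red uptake assay on human cancer lines (SK-MEL, KB, BT-549, SK-OV-3) and noncancerous mammalian cells (VERO, LLC-PK1). Highest tested concentration was 10 µg/mL.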

Vero = assay: Cytotoxicity against african green monkey Vero cells assessed as cell viability after 48 hrs by neutral red uptake assay; assay type: cell-based; conditions: chlorocebus sabaeus; how it was run: as §1
SK-OV-3 = assay: Cytotoxicity against human SKOV3 cells assessed as cell viability after 48 hrs by neutral red uptake assay; assay type: cell-based; conditions: sk-ov-3, 48 h; how it was run: as §1
KB = assay: Cytotoxicity against human KB cells assessed as cell viability after 48 hrs by neutral red uptake assay; assay type: cell-based; how it was run: as §1
BT-549 = assay: Cytotoxicity against human BT549 cells assessed as cell viability after 48 hrs by neutral red uptake assay; assay type: cell-based; conditions: bt-549, 48 h; how it was run: as §1
SK-MEL = assay: Cytotoxicity against human SK-MEL cells assessed as cell viability after 48 hrs by neutral red uptake assay; assay type: cell-based; how it was run: as §1
Cryptococcus neoformans [7] = assay: Ratio of amphotericin MFC to compound MFC for Cryptococcus neoformans ATCC 90113 after 70-74 hrs by CLSI method; assay type: functional
Cryptococcus neoformans [8] = assay: Ratio of amphotericin MIC to compound MIC for Cryptococcus neoformans ATCC 90113 after 70-74 hrs by CLSI method; assay type: functional
Cryptococcus neoformans [9] = assay: Ratio of amphotericin IC50 to compound IC50 for Cryptococcus neoformans ATCC 90113 after 70-74 hrs by CLSI method; assay type: functional
Escherichia coli = assay: Antibacterial activity against Escherichia coli ATCC 35218 assessed as growth inhibition after 16-20 hrs by CLSI method; assay type: functional, organism-based
Aspergillus fumigatus = assay: Antifungal activity against Aspergillus fumigatus assessed as growth inhibition; assay type: functional, organism-based
Pichia kudriavzevii = assay: Antifungal activity against Candida krusei assessed as growth inhibition; assay type: functional, organism-based
Nakaseomyces glabratus = assay: Antifungal activity against Candida glabrata assessed as growth inhibition; assay type: functional, organism-based
Candida albicans = assay: Antifungal activity against Candida albicans assessed as growth inhibition; assay type: functional, organism-based
Staphylococcus aureus [10] = assay: Antibacterial activity against methicillin-resistant Staphylococcus aureus ATCC 33591 assessed as growth inhibition after 16-20 hrs by CLSI method; assay type: functional, organism-based
Staphylococcus aureus [11] = assay: Antibacterial activity against Staphylococcus aureus ATCC 29213 assessed as growth inhibition after 16-20 hrs by CLSI method; assay type: functional, organism-based
Cryptococcus neoformans [12] = assay: Antifungal activity against Cryptococcus neoformans ATCC 90113 assessed as growth inhibition after 70-74 hrs by CLSI method; assay type: functional, organism-based; conditions: Cryptococcus neoformans, ATCC 90113; for IC50: read-out: IC50

With `CC(C)(C)c1ccc(-c2nc(C[C@H](N)C(=O)N[C@@H](CCCNC(=N)N)C(=O)NCc3ccccc3)c[nH]2)cc1` as the compound, how does the selectivity ratio [1] read?
Its selectivity ratio is over 62.5.

What about the selectivity ratio [2] of the same compound?
The selectivity ratio was over 62.5.

And the selectivity ratio [3]?
The selectivity ratio was over 62.5.

And the selectivity ratio [4]?
The selectivity ratio was over 62.5.

What about the selectivity ratio [5] of the same compound?
Its selectivity ratio is over 62.5.

And the selectivity ratio [6]?
Its selectivity ratio is over 62.5.

And the Activity (LLC-PK1)?
Its Activity is over 10 µg/mL.

What about the Activity (Vero) of the same compound?
Its Activity is over 10 µg/mL.

And the Activity (SK-OV-3)?
Its Activity is over 10 µg/mL.

What about the Activity (KB) of the same compound?
The Activity was over 10 µg/mL.

And the Activity (BT-549)?
Its Activity is over 10 µg/mL.

What about the Activity (SK-MEL) of the same compound?
Its Activity is over 10 µg/mL.

And the Ratio (Cryptococcus neoformans [7])?
The Ratio was over 4.

And the Ratio (Cryptococcus neoformans [8])?
The Ratio was over 4.

And the “Ratio IC50” value (Cryptococcus neoformans [9])?
The value was over 4.

And the “growth inhibition (GI)” value (Escherichia coli)?
Its value is “inactive”.

And the “growth inhibition (GI)” value (Aspergillus fumigatus)?
The value was “inactive”.

What about the “growth inhibition (GI)” value (Pichia kudriavzevii) of the same compound?
The value was “inactive”.

And the “growth inhibition (GI)” value (Nakaseomyces glabratus)?
Its value is “inactive”.

What about the “growth inhibition (GI)” value (Candida albicans) of the same compound?
The value was “inactive”.

And the IC50 (Staphylococcus aureus [10])?
Its IC50 is “Not Active”.

What about the MBC (Staphylococcus aureus [10]) of the same compound?
Its MBC is “inactive”.

What about the MIC (Staphylococcus aureus [10]) of the same compound?
The MIC was “inactive”.

And the IC50 (Staphylococcus aureus [11])?
Its IC50 is 15.9 µg/mL (≈ 29.8 µM).

And the MBC (Staphylococcus aureus [11])?
The MBC was “inactive”.

What about the MIC (Staphylococcus aureus [11]) of the same compound?
The MIC was “inactive”.

What about the MFC (Cryptococcus neoformans [12]) of the same compound?
Its MFC is 0.31 µg/mL (≈ 0.582 µM).

And the MIC (Cryptococcus neoformans [12])?
The MIC was 0.31 µg/mL (≈ 0.582 µM).

And the IC50 (Cryptococcus neoformans [12])?
Its IC50 is 0.16 µg/mL (≈ 0.3 µM).

What does the source list for `CC(C)(C)OC(=O)N[C@@H](Cc1c[nH]c(-c2ccc(-c3ccccc3)cc2)n1)C(=O)N[C@@H](CCCNC(=N)N)C(=O)NCc1ccccc1`?
selectivity ratio [1]: > 9.2; selectivity ratio [2]: > 9.2; selectivity ratio [3]: > 9.2; selectivity ratio [4]: > 9.2; selectivity ratio [5]: > 9.2; selectivity ratio [6]: > 9.2; Activity (LLC-PK1): > 10 µg/mL; Activity (Vero): > 10 µg/mL; Activity (SK-OV-3): > 10 µg/mL; Activity (KB): > 10 µg/mL; Activity (BT-549): > 10 µg/mL; Activity (SK-MEL): > 10 µg/mL; growth inhibition (GI) (Escherichia coli): inactive; growth inhibition (GI) (Aspergillus fumigatus): inactive; growth inhibition (GI) (Pichia kudriavzevii): inactive; growth inhibition (GI) (Nakaseomyces glabratus): inactive; growth inhibition (GI) (Candida albicans): inactive; MBC (Staphylococcus aureus [10]): inactive; MIC (Staphylococcus aureus [10]; Staphylococcus aureus, ATCC 33591): 20 µg/mL (≈ 30.6 µM); IC50 (Staphylococcus aureus [10]; Staphylococcus aureus, ATCC 33591, read-out: IC50): 8.97 µg/mL (≈ 13.7 µM); IC50 (Staphylococcus aureus [11]): 7.3 µg/mL (≈ 11.2 µM); MIC (Staphylococcus aureus [11]): 10 µg/mL (≈ 15.3 µM); MFC (Cryptococcus neoformans [12]): 2.5 µg/mL (≈ 3.83 µM); MIC (Cryptococcus neoformans [12]): 2.5 µg/mL (≈ 3.83 µM); IC50 (Cryptococcus neoformans [12]): 1.09 µg/mL (≈ 1.67 µM)
